Assay results as given in ChEMBL document CHEMBL1131034, “Synthesis and pharmacological characterization of novel 6-fluorochroman derivatives as potential 5-HT1A receptor antagonists” (J Med Chem, 1998).

Tests used:
[1] = Binding affinity (Ki) ratio of D2 receptor of rat striatum and 5-HT1A receptor of rat hippocampus.; assay type: tissue-based
Rattus norvegicus [2] = assay: In vivo antagonist activity was measured as forepaw treading(FT) in a behavioral response test in reserpinized rats at 3 mg/kg(sc) dose.; assay type: functional
How it was run: (§1)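 Male Wistar rats given reserpine 18 h before use. Test compound or vehicle given 15 min before 8-OH-DPAT (0.25 mg/kg sc). Starting 3 min after agonist, forepaw treading and flat body posture scored every 3 min for 15 min on a ranked intensity scale. Doses expressed as free base. Mean ± SEM; Mann–Whitney U-test against vehicle control.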

Rattus norvegicus [3] = assay: In vivo antagonist activity was measured as flat body posture (FBP) in a behavioral response test in reserpinized rats upon subcutaneous administration; assay type: functional; how it was run: as §1
Rattus norvegicus [4] = assay: In vivo antagonist activity was measured as forepaw treading(FT) in a behavioral response test in reserpinized rats upon subcutaneous administration; assay type: functional; how it was run: as §1
[5] = molecular target: T1, Adrenergic receptor alpha-1 (Rattus norvegicus, UniProt P15823+P23944+P43140); assay: Binding affinity against alpha-1 adrenergic receptor on rat cortex using [3H]-prazosin as radioligand.; assay type: tissue-based, Brain
T1 sequence (P15823 whole entry): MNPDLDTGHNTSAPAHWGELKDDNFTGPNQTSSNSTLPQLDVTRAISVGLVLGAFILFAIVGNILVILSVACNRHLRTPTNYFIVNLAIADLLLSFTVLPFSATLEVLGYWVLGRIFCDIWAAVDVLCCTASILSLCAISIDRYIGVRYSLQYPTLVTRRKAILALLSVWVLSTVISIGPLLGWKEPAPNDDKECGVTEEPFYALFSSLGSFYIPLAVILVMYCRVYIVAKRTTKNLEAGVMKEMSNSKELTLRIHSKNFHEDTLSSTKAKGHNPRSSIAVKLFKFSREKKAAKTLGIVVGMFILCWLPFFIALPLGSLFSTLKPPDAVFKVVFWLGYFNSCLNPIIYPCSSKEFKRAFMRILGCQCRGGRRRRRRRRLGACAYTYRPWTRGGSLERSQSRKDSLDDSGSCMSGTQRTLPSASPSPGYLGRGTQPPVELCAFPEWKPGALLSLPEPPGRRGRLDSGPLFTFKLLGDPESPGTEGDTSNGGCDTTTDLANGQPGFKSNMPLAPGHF
T1 sequence (P23944 whole entry): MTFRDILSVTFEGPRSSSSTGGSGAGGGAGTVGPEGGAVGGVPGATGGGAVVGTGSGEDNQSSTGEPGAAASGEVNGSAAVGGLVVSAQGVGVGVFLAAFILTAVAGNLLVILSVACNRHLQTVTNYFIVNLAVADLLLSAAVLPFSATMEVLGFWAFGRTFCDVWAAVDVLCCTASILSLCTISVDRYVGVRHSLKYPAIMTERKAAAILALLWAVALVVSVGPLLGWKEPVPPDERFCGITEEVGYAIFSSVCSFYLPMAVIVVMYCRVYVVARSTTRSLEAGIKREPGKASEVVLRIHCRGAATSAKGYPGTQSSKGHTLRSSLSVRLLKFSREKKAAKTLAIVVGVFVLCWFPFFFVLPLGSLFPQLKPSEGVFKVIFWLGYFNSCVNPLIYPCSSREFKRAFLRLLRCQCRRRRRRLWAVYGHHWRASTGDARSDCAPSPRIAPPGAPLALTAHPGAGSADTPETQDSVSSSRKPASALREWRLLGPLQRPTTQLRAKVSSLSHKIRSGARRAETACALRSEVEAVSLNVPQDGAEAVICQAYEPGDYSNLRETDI
T1 sequence (P43140 whole entry): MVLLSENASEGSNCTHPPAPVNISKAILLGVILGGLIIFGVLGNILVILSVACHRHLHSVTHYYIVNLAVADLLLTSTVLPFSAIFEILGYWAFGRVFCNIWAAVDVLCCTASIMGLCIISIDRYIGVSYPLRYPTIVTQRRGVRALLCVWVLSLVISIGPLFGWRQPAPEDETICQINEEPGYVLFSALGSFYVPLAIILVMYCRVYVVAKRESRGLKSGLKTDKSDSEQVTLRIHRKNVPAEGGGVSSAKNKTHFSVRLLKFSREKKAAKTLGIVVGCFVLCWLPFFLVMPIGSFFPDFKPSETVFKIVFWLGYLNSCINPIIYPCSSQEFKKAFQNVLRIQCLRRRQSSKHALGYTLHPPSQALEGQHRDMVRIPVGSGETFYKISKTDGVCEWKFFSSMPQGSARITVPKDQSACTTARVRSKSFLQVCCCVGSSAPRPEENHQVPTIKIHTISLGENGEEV

[6] = molecular target: T2, 5-hydroxytryptamine receptor 1A (Homo sapiens) (UniProt P08908); assay: Antagonist activity against CHO cells expressing the human 5-hydroxytryptamine 1A receptor in a forskolin stimulated adenylate cyclase (FSC) assay.; assay type: functional, cell-based
T2 sequence (whole entry): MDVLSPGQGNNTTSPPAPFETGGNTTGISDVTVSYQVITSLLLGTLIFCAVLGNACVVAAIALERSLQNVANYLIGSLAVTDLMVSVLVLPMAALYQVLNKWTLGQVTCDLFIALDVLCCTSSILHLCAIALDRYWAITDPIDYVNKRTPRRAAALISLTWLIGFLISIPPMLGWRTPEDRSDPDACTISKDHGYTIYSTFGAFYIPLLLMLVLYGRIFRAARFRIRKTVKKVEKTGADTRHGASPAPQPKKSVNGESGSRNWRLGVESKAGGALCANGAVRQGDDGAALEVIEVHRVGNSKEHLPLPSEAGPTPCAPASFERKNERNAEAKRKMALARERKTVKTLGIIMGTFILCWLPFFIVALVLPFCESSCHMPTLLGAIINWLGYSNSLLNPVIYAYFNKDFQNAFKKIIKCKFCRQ

[7] = molecular target: Serotonin 1a (5-HT1a) receptor/Adrenergic receptor alpha-1 (Rattus norvegicus) (UniProt P15823+P23944+P43140+P19327); assay: Selectivity for 5-HT1A receptor of rat hippocampus and alpha-1 adrenergic receptor of rat cortex.; assay type: tissue-based
Rattus norvegicus [8] = assay: In vivo antagonist activity was measured as flat body posture (FBP) in a behavioral response test in reserpinized rats at 3 mg/kg(sc) dose.; assay type: functional; how it was run: as §1
D(2) dopamine receptor = D(2) dopamine receptor (Rattus norvegicus, UniProt P61169); assay: Binding affinity against dopamine receptor D2 on rat striatum using [3H]spiperone as radioligand.; assay type: tissue-based
Sequence of D(2) dopamine receptor (P61169 whole entry): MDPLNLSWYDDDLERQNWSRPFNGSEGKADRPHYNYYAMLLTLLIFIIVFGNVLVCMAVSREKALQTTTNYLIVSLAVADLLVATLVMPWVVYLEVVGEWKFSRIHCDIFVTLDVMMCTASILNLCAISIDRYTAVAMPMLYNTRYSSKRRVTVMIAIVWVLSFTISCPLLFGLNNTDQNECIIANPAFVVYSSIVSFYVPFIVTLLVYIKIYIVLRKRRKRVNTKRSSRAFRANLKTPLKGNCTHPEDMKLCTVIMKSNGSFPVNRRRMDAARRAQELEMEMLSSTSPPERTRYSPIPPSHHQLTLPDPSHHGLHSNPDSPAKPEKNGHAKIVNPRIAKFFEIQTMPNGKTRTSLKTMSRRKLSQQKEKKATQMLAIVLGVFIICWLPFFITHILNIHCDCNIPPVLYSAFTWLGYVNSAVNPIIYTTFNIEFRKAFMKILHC

[9] = molecular target: T3, 5-hydroxytryptamine receptor 1A (Rattus norvegicus, UniProt P19327); assay: Binding affinity against 5-hydroxytryptamine 1A receptor on rat hippocampus using [3H]8-OH-DPAT as radioligand.; assay type: tissue-based
T3 sequence (P19327 whole entry): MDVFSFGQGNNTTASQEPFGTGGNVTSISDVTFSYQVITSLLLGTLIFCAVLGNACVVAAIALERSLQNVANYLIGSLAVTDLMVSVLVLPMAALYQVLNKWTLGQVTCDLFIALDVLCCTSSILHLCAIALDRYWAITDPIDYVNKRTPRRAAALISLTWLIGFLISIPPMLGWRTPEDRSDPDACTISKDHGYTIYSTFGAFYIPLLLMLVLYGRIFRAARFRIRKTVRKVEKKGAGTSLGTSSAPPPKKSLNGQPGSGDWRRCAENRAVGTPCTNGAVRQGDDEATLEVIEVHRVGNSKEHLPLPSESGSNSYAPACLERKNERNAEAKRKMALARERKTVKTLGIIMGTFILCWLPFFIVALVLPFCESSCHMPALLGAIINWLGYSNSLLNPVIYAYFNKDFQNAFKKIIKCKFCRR

Rattus norvegicus [10] = assay: In vivo antagonist activity was measured as forepaw treading(FT) in a behavioral response test in reserpinized rats at 1 mg/kg(sc) dose.; assay type: functional; how it was run: as §1
Rattus norvegicus [11] = assay: In vivo antagonist activity was measured as flat body posture (FBP) in a behavioral response test in reserpinized rats at 1 mg/kg(sc) dose.; assay type: functional; how it was run: as §1
Rattus norvegicus [12] = assay: in vivo antagonist activity was measured as forepaw treading(FT) in a behavioral response test in reserpinized rats at 3 mg/kg(sc) dose; assay type: functional
How it was run: (§2)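 Male Wistar rats given reserpine 18 h beforehand. Test compound or vehicle given sc; 15 min later 8-OH-DPAT 0.25 mg/kg sc. Forepaw treading and flat body posture scored on a ranked intensity scale every 3 min for 15 min, starting 3 min after 8-OH-DPAT. Doses as free base; mean ± SEM, Mann–Whitney U-test against vehicle controls.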

Rattus norvegicus [13] = assay: in vivo antagonist activity was measured as flat body posture (FBP) in a behavioral response test in reserpinized rats at 3 mg/kg(sc) dose; assay type: functional; how it was run: as §2
Rattus norvegicus [14] = assay: in vivo antagonist activity was measured as flat body posture (FBP) in a behavioral response test in reserpinized rats at 1 mg/kg(sc) dose; assay type: functional; how it was run: as §2
Rattus norvegicus [15] = assay: in vivo antagonist activity was measured as forepaw treading(FT) in a behavioral response test in reserpinized rats at 1 mg/kg(sc) dose; assay type: functional; how it was run: as §2
Rattus norvegicus [16] = assay: in vivo antagonist activity was measured as forepaw treading(FT) in a behavioral response test in reserpinized rats upon subcutaneous administration; assay type: functional; how it was run: as §2
Rattus norvegicus [17] = assay: in vivo antagonist activity was measured as flat body posture (FBP) in a behavioral response test in reserpinized rats upon subcutaneous administration; assay type: functional; how it was run: as §2

Ratio [1]	Ki [5]	FSC recovery [6]	Selectivity [7]	Ki (D(2) dopamine receptor)	Ki [9]	SMILES	Behavior score (Rattus norvegicus [2])	Behavior score (Rattus norvegicus [3])	Behavior score (Rattus norvegicus [4])	Behavior score (Rattus norvegicus [8])	Behavior score (Rattus norvegicus [10])	Behavior score (Rattus norvegicus [11])	Behavior score (Rattus norvegicus [12])	Behavior score (Rattus norvegicus [13])	Behavior score (Rattus norvegicus [14])	Behavior score (Rattus norvegicus [15])	Behavior score (Rattus norvegicus [16])	Behavior score (Rattus norvegicus [17])
1.8	8.31 nM	109%	52	0.288 nM	0.159 nM	COc1ccc(CCCCNCCOc2cc(F)cc3c2OCC=C3)cc1	0	11.8	11.8	2.8	1.3	3.7						
16	209 nM	55%	78	42.1 nM	2.67 nM	O=C1CCOc2c(OCCNCCCCc3ccc4c(c3)OCO4)cc(F)cc21	1.5	9.7	7.8	3	3	5.3						
1.2		121%	12			COc1ccc(CCCCNCCOc2cc(F)cc3c2OCCC3)cc1	0.5	11.5	8.8	3	1.8	3.8						
20	203 nM	59%	66	62.3 nM	3.07 nM	COc1ccc(CCCCNCCOc2cc(F)cc3c2OCCC3=O)cc1	1.3	11.3	10.2	2.3	3.8	6						
	10.4 nM			0.724 nM	0.716 nM	COc1ccc(CCCCNCCOc2cc(F)cc3c2OCCC3O)cc1 (stereo in doubt; 34)	1.8	12.4	8.6	4	3.3	6.8						
12	169 nM	68%	40	49.6 nM	4.19 nM	O=C1CCOc2c(OCCNCCCCc3ccc4c(c3)CCO4)cc(F)cc21	1.2	12.3	10.1	3.8	4	6.8						
9.7	303 nM	65%	120	25.1 nM	2.6 nM	O=C1CCOc2c(OCCNCCCCc3ccc4c(c3)OCCO4)cc(F)cc21	5.8	11	7.7	8.5								
0.42	120 nM	26%	2.2	23.3 nM	55.8 nM	O=C1CCOc2c(OCCNCCCCc3ccc(O)cc3)cc(F)cc21												

SMILES	Ratio [1]	Ki [5]	FSC recovery [6]	Selectivity [7]	Ki (D(2) dopamine receptor)	Ki [9]	Behavior score (Rattus norvegicus [2])	Behavior score (Rattus norvegicus [3])	Behavior score (Rattus norvegicus [4])	Behavior score (Rattus norvegicus [8])	Behavior score (Rattus norvegicus [10])	Behavior score (Rattus norvegicus [11])	Behavior score (Rattus norvegicus [12])	Behavior score (Rattus norvegicus [13])	Behavior score (Rattus norvegicus [14])	Behavior score (Rattus norvegicus [15])	Behavior score (Rattus norvegicus [16])	Behavior score (Rattus norvegicus [17])
CCCN(CCC)[C@H]1CCc2c(F)ccc(O)c2C1				130									0.5	1.8	3.5	1.3	9.9	12.6
